Assay results as given in ChEMBL document CHEMBL3994580, “A novel class of α-glucosidase and HMG-CoA reductase inhibitors from Ganoderma leucocontextum and the anti-diabetic properties of ganomycin I in KK-Ay mice” (Eur J Med Chem, 2017).
Activity calls are given as the source filed them.

Assays:
[1] = Inhibition of baker's yeast alpha-glucosidase using p-nitrophenyl alpha-D-glucopyranoside as substrate preincubated for 10 mins followed by substrate addition measured for 15 mins; set-up: species or system Saccharomyces cerevisiae
Procedure, shortened: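 Baker's yeast α-glucosidase with pNPG, read at 405 nm. Control contained phosphate buffer in place of compound, and blank contained buffer in place of enzyme.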

[2] = Inhibition of alpha-glucosidase in rat small intestinal mucosa assessed as reduction in glucose production using p-nitrophenyl alpha-D-glucopyranoside as substrate measured after 40 mins by glucose oxidase assay
Procedure, shortened: (§1)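 Rat small intestinal mucosa enzyme. Compound in DMSO mixed with substrate (maltose, sucrose or pNPG) and enzyme in 0.1 M phosphate buffer pH 6.9, incubated 40 min. Glucose released measured by glucose oxidase kit at 550 nm. Blank lacked enzyme, control lacked compound. Percent inhibition calculated from blank-corrected OD.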

[3] = biological target: Sucrase-isomaltase, intestinal (Rattus norvegicus, UniProt P23739); assay: Inhibition of sucrase in rat small intestinal mucosa assessed as reduction in glucose production using sucrose as substrate measured after 40 mins by glucose oxidase assay; procedure, shortened: as §1
Sucrase-isomaltase, intestinal, sequence (P23739 1-1013 limits assumed): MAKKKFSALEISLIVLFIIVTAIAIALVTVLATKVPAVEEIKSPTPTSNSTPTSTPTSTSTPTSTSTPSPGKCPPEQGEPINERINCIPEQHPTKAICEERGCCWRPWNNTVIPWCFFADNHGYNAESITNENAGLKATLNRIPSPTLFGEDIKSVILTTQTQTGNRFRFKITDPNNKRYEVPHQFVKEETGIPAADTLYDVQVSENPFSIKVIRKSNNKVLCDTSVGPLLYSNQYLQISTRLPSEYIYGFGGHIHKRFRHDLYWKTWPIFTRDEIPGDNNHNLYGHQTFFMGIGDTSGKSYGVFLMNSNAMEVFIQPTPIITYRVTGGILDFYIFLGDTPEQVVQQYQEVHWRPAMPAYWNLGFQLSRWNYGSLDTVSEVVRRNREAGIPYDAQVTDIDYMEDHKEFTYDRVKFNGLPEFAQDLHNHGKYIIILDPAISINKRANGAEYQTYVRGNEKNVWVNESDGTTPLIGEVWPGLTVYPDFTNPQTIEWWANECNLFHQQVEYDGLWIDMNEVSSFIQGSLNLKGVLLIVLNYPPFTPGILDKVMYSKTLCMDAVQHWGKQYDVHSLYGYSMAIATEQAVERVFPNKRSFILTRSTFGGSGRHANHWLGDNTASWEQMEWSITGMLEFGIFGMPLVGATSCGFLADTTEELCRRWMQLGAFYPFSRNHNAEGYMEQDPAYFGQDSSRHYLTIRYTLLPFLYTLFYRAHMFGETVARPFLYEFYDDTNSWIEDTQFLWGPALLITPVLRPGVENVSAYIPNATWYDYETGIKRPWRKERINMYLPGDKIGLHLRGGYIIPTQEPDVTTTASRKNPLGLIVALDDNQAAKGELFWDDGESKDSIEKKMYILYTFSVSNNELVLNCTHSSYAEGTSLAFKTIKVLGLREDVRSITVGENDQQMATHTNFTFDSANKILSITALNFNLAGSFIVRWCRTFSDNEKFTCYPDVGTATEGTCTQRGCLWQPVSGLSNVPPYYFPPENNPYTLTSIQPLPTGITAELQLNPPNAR
Sucrase-isomaltase, intestinal, sequence (P23739 1014-1841 limits assumed): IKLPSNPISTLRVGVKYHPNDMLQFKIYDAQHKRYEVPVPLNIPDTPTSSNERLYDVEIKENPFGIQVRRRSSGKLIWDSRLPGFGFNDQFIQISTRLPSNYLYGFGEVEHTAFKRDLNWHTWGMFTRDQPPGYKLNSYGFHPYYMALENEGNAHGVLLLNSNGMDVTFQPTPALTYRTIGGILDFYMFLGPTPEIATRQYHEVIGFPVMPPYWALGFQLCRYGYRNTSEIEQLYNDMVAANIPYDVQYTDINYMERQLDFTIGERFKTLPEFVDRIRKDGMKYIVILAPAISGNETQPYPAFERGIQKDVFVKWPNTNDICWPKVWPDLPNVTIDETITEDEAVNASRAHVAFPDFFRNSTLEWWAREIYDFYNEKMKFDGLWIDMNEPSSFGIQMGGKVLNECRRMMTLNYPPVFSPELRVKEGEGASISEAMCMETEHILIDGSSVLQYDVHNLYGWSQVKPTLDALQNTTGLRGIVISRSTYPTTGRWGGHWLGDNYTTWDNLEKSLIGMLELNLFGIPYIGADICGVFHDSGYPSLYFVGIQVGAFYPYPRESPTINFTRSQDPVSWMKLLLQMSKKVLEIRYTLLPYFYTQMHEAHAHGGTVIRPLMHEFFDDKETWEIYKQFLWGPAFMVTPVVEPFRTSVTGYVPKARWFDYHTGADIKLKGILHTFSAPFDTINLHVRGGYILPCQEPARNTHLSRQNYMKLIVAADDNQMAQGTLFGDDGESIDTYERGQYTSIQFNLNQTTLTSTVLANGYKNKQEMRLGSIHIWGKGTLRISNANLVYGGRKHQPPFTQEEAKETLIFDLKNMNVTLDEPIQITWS

[4] = Inhibition of maltase in rat small intestinal mucosa assessed as reduction in glucose production using maltose as substrate measured after 40 mins by glucose oxidase assay; procedure, shortened: as §1
[5] = test system: Mus musculus; assay: Acute toxicity in mouse assessed as convulsion up to […], po up to 14 days; type: organism-based; conditions: in vivo, 336 h
[6] = test system: Mus musculus; assay: Acute toxicity in mouse assessed as mortality up to […], po up to 14 days; type: organism-based; conditions: in vivo, 336 h
[7] = test system: Mus musculus; assay: Antidiabetic activity in KK-Ay diabetic mouse model assessed as reduction in blood glucose level after 4 hrs fasting at 1 to 5 mg/kg/day administered via oral gavage once daily measured on day 3 post dose; type: functional, organism-based
Procedure, shortened: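 KK-Ay mice on high-fat diet, gavaged once daily (1 or 5 mg/kg; rosiglitazone 10 mg/kg). Blood glucose monitored sequentially after 4 h fasting. Mean ± SEM, n = 8, compared with the KK-Ay model group.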

[8] = test system: Mus musculus; assay: Antidiabetic activity in KK-Ay diabetic mouse model assessed as reduction in free diet blood glucose level at 1 to 5 mg/kg/day administered via oral gavage once daily measured on day 3 post dose; type: functional, organism-based
Procedure, shortened: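 Non-fasted (free diet) blood glucose was tracked serially in high-fat-fed KK-Ay mice given daily gavage doses (1 or 5 mg/kg; rosiglitazone 10 mg/kg). Mean ± SEM, n = 8.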

[9] = test system: Mus musculus; assay: Antidiabetic activity in KK-Ay diabetic mouse model assessed as reduction in HbA1C level at 1 to 5 mg/kg/day administered via oral gavage once daily for 21 days; type: functional, organism-based
[10] = test system: Mus musculus; assay: Toxicity in KK-Ay diabetic mouse model assessed as changes in body weight at 1 to 5 mg/kg/day administered via oral gavage once daily measured every 3 days during first two weeks of compound dosing; type: organism-based; conditions: in vivo, 72 h
Procedure, shortened: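 In high-fat-fed KK-Ay mice gavaged once daily for 21 days, individual body weight and cage food consumption were recorded every 3 days. Mean ± SEM, n = 8.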

[11] = test system: Mus musculus; assay: Antidiabetic activity in KK-Ay diabetic mouse model assessed as reduction in blood glucose level at 1 to 5 mg/kg/day administered via oral gavage once daily for 21 days by oral sucrose tolerance test; type: functional, organism-based
Procedure, shortened: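 Oral sucrose tolerance test on day 20 of once-daily gavage treatment in high-fat-fed KK-Ay mice. Blood glucose followed over time, and the AUC was calculated. Mean ± SEM, n = 8.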

[12] = test system: Mus musculus; assay: Antidiabetic activity in KK-Ay diabetic mouse model assessed as reduction in serum insulin level at 1 to 5 mg/kg/day administered via oral gavage once daily for 21 days; type: functional, organism-based
Procedure, shortened: (§2)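 Male KK-Ay mice (8 weeks old) on high-fat diet with water ad libitum, dosed by gavage once daily for 21 days (1 or 5 mg/kg test; rosiglitazone 10 mg/kg); female C57BL/6J mice as normal controls. Blood collected at study end. Serum lipids, insulin and glucose measured per cited method. ISI calculated from fasting blood glucose and fasting insulin. Mean ± SEM, n = 7-8.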

[13] = test system: Mus musculus; assay: Antidiabetic activity in KK-Ay diabetic mouse model assessed as increase in insulin sensitivity index at 1 to 5 mg/kg/day administered via oral gavage once daily for 21 days; type: functional, organism-based; procedure, shortened: as §2
[14] = test system: Mus musculus; assay: Hypolipidemic activity in KK-Ay diabetic mouse model assessed as reduction in serum NEFA level at 1 to 5 mg/kg/day administered via oral gavage once daily for 21 days; type: functional, organism-based; procedure, shortened: as §2
[15] = test system: Mus musculus; assay: Hypolipidemic activity in KK-Ay diabetic mouse model assessed as reduction in serum total cholesterol level at 1 to 5 mg/kg/day administered via oral gavage once daily for 21 days; type: functional, organism-based; procedure, shortened: as §2
[16] = test system: Mus musculus; assay: Hypolipidemic activity in KK-Ay diabetic mouse model assessed as reduction in serum LDL-C level at 1 to 5 mg/kg/day administered via oral gavage once daily for 21 days; type: functional, organism-based; procedure, shortened: as §2
[17] = test system: Mus musculus; assay: Hypoglycemic activity in KK-Ay diabetic mouse model assessed as increase in liver hepatic glycogen level at 1 to 5 mg/kg/day administered via oral gavage once daily for 4 weeks; type: functional, organism-based
[18] = test system: Mus musculus; assay: Decrease in serum AST level in KK-Ay diabetic mouse model at 1 to 5 mg/kg/day administered via oral gavage once daily for 21 days; type: functional, organism-based; procedure, shortened: as §2
[19] = test system: Mus musculus; assay: Decrease in hepatocyte hypertrophy in KK-Ay diabetic mouse model at 5 mg/kg/day administered via oral gavage once daily for 21 days by haematoxylin and eosin staining based microscopic or morphometric method; type: functional, organism-based
Procedure, shortened: (§3)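 At study end, liver and abdominal white adipose tissue were fixed in 10% formaldehyde PBS (pH 7.4), paraffin-embedded, sectioned and stained with haematoxylin/eosin. Sections were assessed by microscopy or morphometry at 20×.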

[20] = test system: Mus musculus; assay: Decrease in lipid droplet accumulation in liver in KK-Ay diabetic mouse model at 5 mg/kg/day administered via oral gavage once daily for 21 days by haematoxylin and eosin staining based microscopic or morphometric method; type: functional, organism-based; procedure, shortened: as §3
[21] = test system: Mus musculus; assay: Decrease in size of adipocytes in abdominal white adipose tissue in KK-Ay diabetic mouse model at 5 mg/kg/day administered via oral gavage once daily for 21 days by haematoxylin and eosin staining based microscopic or morphometric method; type: functional, organism-based; procedure, shortened: as §3
[22] = test system: Mus musculus; assay: Acute toxicity in mouse assessed as coma up to 3 g/kg, po up to 14 days; conditions: in vivo, 336 h
[23] = test system: Mus musculus; assay: Acute toxicity in mouse assessed as changes in nature of stool up to 3 g/kg, po up to 14 days; conditions: in vivo, 336 h
[24] = test system: Mus musculus; assay: Acute toxicity in mouse assessed as effect on physical activity up to 3 g/kg, po up to 14 days; conditions: in vivo, 336 h

CC(C)=CCC/C(C)=C/CCC1=C[C@H](c2cc(O)ccc2O)OC1=O
67600 nM: IC50 [3]
3600 nM: IC50 [4]
active: Activity [7] | Activity [8] | Activity [9] | Activity [11] | Activity [12] | Activity [13] | Activity [14] | Activity [15] | Activity [16] | Activity [17] | Activity [18] | Activity [19] | Activity [20] | Activity [21]
400 nM: IC50 [2]
300 nM: IC50 [1]
Non-Toxic: Activity [5] | Activity [6] | Activity [10] | Activity [22] | Activity [23] | Activity [24]
